Results reported in ChEMBL document CHEMBL1123317, “[pGlu6,Pro9]SP6-11, a selective agonist for the substance P P-receptor subtype” (J Med Chem, 1986).

Assays:
Cavia porcellus [1] = species: Cavia porcellus; assay: Compound was evaluated for potency relative to neurokinin B against SP-N system (enteric nerves of Guinea pig ileum); type: functional
How it was run: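 Neuronal SP-N receptor of guinea pig ileum assayed after desensitizing the muscular receptor with substance P methyl ester 10⁻⁷ M (2-min preincubation). Tissue in Tyrode's solution, 95% O2-5% CO2, 34 °C; isotonic contractions; peptides at 2-3-min intervals, under 30 s contact.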

Cricetinae gen. sp. [2] = assay: Compound was evaluated for potency in SP-E system and relative potency was determined against Hamster urinary bladder; type: functional, Cricetulus griseus
How it was run: (§1)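 Isolated tissue (hamster urinary bladder or rat duodenum) in 10-mL bath of Tyrode's solution gassed with 95% O2-5% CO2 at 34 °C; isotonic contraction recorded. Duodenum: peptides applied at 2-3-min intervals, contact under 30 s. Bladder: 15-30-min intervals, contact 1-3 min.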

Rattus norvegicus [3] = species: Rattus norvegicus; assay: Compound was evaluated for potency in SP-E system and relative potency was determined against rat duodenum; type: functional; how it was run: as §1
Cavia porcellus [4] = species: Cavia porcellus; assay: Compound was evaluated for effective dose against guinea pig ileum; type: functional
How it was run: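 Guinea pig ileum in 10-mL bath of Tyrode's solution, 95% O2-5% CO2, 34 °C, with atropine 10⁻⁶ M present (muscular SP-P receptor); isotonic contractions; peptides applied at 2-3-min intervals, contact under 30 s.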

Rattus norvegicus [5] = species: Rattus norvegicus; assay: Compound was evaluated for effective dose against rat duodenum; type: functional; how it was run: as §1
Cricetinae gen. sp. [6] = assay: Compound was evaluated for effective dose against hamster bladder; type: functional, Cricetulus griseus; how it was run: as §1

EC50 (Cavia porcellus [4]) [nM]	EC50 (Rattus norvegicus [5]) [nM]	EC50 (Cricetinae gen. sp. [6]) [nM]	SMILES	Relative potency (Cavia porcellus [1])	Relative potency (Cricetinae gen. sp. [2])	Relative potency (Rattus norvegicus [3])
			CSCC[C@H](NC(=O)[C@H](CC(C)C)NC(=O)CNC(=O)[C@@H](NC(=O)[C@H](Cc1ccccc1)NC(=O)[C@H](CO)NC(=O)[C@H](CC(=O)O)NC(=O)[C@@H](NC(=O)[C@H](CCCCN)NC(=O)[C@@H](N)Cc1c[nH]cn1)[C@@H](C)O)C(C)C)C(N)=O [NEUROKININ A]	0.04	1	0.3
1.5	6.5	50	CSCC[C@H](NC(=O)[C@H](CC(C)C)NC(=O)CNC(=O)[C@@H](NC(=O)[C@H](Cc1ccccc1)NC(=O)[C@H](Cc1ccccc1)NC(=O)[C@H](CC(=O)O)NC(=O)[C@H](Cc1c[nH]cn1)NC(=O)[C@H](CCSC)NC(=O)[C@@H](N)CC(=O)O)C(C)C)C(N)=O [NEUROKININ B]	1	1	1
